≈ marks a conversion by molar mass, not a printed value.
Tests used:
[1] = Solubility of compound in pH 7.4 PBS buffer at 1 mg incubated for overnight by LC-MS/MS analysis; format: physicochemical; settings: in vitro
How it was run: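 Aqueous solubility was measured in phosphate buffer at pH 7.4 and reported in mg/mL.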

TZM = test: Cytotoxicity against human TZM-bl cells incubated for 3 days by MTS assay; format: cell-based; settings: 72 h
[2] = Apparent permeability from apical to basolateral side in human Caco2 cells at 5 uM measured for 120 mins by LC-MS/MS analysis; format: ADME, cell-based; settings: caco-2, 2 h
[3] = Half life in human liver microsomes at 3 uM preincubated for 3 mins followed by NADPH addition and measured up to 120 mins by LC-MS/MS analysis; format: ADME, Microsome; settings: 2 h
[4] = Apparent permeability from apical to basolateral side in human Caco2 cells at 5 uM preincubated with vals-podar for 30 mins and measured for 120 mins by LC-MS/MS analysis; format: ADME, cell-based; settings: Caco-2, with valspodar (printed as vals-podar; concentration not stated)
How it was run: (§1)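 Bidirectional Caco-2 transport run with the P-gp inhibitor valspodar at 1 μM. Papp is given as ×10−6 cm/sec for each direction, and the efflux ratio is taken from B-to-A over A-to-B.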

[5] = Apparent permeability from basolateral side to apical side in human Caco2 cells at 5 uM measured for 120 mins by LC-MS/MS analysis; format: ADME, cell-based; settings: caco-2, 2 h
CYP3A [6] = molecular target: T1, CYP3A (Homo sapiens, UniProt P08684+P20815+P24462+Q9HB55); test: Inhibition of CYP3A in human liver microsomes using midazolam as substrate preincubated for 5 mins followed by NADPH addition and measured for 10 to 30 mins by LC-MS/MS analysis; format: ADME; settings: probe midazolam
How it was run: (§2)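 Inhibition was screened in a panel of eight CYP450 isoforms, with test concentrations escalated up to 100 μM.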

Cytochrome P450 2B6 = molecular target: T2, Cytochrome P450 2B6 (Homo sapiens, UniProt P20813); test: Inhibition of CYP2B6 in human liver microsomes using bupropion as substrate preincubated for 5 mins followed by NADPH addition and measured for 10 to 30 mins by LC-MS/MS analysis; format: ADME; how it was run: as §2
T2 sequence (P20813 whole entry): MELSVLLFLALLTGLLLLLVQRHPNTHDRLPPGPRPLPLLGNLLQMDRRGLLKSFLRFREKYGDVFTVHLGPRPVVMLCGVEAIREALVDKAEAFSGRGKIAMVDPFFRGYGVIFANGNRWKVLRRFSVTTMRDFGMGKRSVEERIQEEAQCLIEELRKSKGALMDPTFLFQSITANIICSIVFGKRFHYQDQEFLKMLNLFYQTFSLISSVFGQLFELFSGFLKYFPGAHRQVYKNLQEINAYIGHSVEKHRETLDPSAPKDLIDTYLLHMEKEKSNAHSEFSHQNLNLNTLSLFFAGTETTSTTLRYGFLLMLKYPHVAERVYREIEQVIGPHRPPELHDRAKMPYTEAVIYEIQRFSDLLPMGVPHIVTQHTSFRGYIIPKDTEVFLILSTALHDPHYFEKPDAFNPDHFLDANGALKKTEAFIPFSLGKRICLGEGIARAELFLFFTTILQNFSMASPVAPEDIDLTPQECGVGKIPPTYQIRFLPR

[7] = Cytotoxicity against dog Cf2Th-CCR5 cells infected with CD4-dependent pseudovirus HIV1 ADA incubated for 48 hrs by MTS assay
[8] = Apparent permeability from basolateral side to apical side in human Caco2 cells at 5 uM preincubated with vals-podar for 30 mins and measured for 120 mins by LC-MS/MS analysis; format: ADME, cell-based; settings: Caco-2, with valspodar (printed as vals-podar; concentration not stated); how it was run: as §1
Cytochrome P450 1A2 = molecular target: T3, Cytochrome P450 1A2 (Homo sapiens, UniProt P05177); test: Inhibition of CYP1A2 in human liver microsomes using phenacetin as substrate preincubated for 5 mins followed by NADPH addition and measured for 10 to 30 mins by LC-MS/MS analysis; format: ADME; how it was run: as §2
T3 sequence (P05177 whole entry): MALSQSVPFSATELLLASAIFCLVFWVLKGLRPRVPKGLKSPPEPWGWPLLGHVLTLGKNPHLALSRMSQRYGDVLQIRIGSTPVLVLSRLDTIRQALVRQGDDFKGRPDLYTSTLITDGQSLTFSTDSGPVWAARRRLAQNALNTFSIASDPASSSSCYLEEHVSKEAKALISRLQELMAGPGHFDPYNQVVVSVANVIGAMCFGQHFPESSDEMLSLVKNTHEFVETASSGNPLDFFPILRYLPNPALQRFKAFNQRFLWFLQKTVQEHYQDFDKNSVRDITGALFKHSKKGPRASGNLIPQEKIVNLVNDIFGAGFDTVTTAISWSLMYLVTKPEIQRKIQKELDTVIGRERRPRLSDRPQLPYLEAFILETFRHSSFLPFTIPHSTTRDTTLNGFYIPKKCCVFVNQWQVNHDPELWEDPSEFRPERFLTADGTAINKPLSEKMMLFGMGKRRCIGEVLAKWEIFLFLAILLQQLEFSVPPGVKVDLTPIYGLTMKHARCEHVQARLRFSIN

[9] = Protein binding in human plasma at 5 uM measured for 4 hrs by LC-MS/MS analysis; format: ADME, cell-free
[10] = Intrinsic clearance in human liver microsomes at 3 uM preincubated for 3 mins followed by NADPH addition and measured up to 120 mins by LC-MS/MS analysis; format: ADME, Microsome; settings: 2 h
[11] = Metabolic stability in human liver microsomes assessed as parent compound remaining at 3 uM preincubated for 3 mins followed by NADPH addition and measured up to 120 mins by LC-MS/MS analysis; format: ADME, Microsome; settings: read-out: Stability
Cytochrome P450 2D6 = Cytochrome P450 2D6 (Homo sapiens, UniProt P10635); test: Inhibition of CYP2D6 in human liver microsomes using bufuralol as substrate preincubated for 5 mins followed by NADPH addition and measured for 10 to 30 mins by LC-MS/MS analysis; format: ADME; how it was run: as §2
Cytochrome P450 2D6, sequence (P10635 whole entry): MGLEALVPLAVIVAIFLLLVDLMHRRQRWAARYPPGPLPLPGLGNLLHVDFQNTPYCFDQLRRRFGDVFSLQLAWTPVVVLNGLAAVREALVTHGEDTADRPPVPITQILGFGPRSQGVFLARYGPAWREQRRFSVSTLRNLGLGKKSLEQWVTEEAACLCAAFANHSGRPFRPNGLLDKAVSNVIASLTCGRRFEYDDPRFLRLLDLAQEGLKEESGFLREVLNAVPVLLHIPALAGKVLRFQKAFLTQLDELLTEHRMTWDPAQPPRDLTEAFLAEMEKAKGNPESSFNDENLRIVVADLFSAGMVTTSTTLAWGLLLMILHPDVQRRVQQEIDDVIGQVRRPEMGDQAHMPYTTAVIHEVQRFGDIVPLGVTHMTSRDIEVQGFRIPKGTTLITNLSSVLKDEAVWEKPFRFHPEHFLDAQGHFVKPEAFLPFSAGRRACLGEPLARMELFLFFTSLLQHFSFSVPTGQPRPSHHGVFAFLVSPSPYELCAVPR

Cytochrome P450 2C8 = molecular target: T4, Cytochrome P450 2C8 (Homo sapiens, UniProt P10632); test: Inhibition of CYP2C8 in human liver microsomes using amodiaquine as substrate preincubated for 5 mins followed by NADPH addition and measured for 10 to 30 mins by LC-MS/MS analysis; format: ADME; how it was run: as §2
T4 sequence (P10632 whole entry): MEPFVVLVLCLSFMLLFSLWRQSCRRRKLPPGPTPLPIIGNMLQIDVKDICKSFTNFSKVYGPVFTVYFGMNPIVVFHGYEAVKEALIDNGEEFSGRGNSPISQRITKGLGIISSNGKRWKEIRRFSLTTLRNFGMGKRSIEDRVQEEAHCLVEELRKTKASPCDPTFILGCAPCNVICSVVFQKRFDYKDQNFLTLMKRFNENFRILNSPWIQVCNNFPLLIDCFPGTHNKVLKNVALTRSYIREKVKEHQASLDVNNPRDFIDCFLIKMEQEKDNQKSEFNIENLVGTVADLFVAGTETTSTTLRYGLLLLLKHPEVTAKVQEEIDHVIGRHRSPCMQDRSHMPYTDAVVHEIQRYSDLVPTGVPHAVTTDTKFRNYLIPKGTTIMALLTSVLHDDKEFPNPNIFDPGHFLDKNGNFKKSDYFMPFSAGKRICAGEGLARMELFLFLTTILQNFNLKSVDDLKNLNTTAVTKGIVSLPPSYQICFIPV

CYP3A [12] = molecular target: T1, CYP3A; test: Inhibition of CYP3A in human liver microsomes using testosterone as substrate preincubated for 5 mins followed by NADPH addition and measured for 10 to 30 mins by LC-MS/MS analysis; format: ADME; settings: probe testosterone; how it was run: as §2
Cytochrome P450 2C9 = Cytochrome P450 2C9 (Homo sapiens, UniProt P11712); test: Inhibition of CYP2C9 in human liver microsomes using diclofenac as substrate preincubated for 5 mins followed by NADPH addition and measured for 10 to 30 mins by LC-MS/MS analysis; format: ADME; how it was run: as §2
Cytochrome P450 2C9, sequence (P11712 whole entry): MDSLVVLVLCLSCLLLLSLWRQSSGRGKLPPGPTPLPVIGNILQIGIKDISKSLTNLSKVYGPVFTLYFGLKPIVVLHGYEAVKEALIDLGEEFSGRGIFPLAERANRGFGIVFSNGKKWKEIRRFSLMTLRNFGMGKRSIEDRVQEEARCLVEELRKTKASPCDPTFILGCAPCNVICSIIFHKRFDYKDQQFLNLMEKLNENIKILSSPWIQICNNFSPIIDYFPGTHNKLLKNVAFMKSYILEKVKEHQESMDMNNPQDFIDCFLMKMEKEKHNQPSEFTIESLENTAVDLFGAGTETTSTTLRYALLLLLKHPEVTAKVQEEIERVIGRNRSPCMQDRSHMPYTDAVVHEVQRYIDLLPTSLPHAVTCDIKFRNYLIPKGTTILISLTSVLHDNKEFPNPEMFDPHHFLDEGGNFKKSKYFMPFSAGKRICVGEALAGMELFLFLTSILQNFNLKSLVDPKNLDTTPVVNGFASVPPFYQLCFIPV

Cytochrome P450 2C19 = Cytochrome P450 2C19 (Homo sapiens, UniProt P33261); test: Inhibition of CYP2C19 in human liver microsomes using S-mephenytoin as substrate preincubated for 5 mins followed by NADPH addition and measured for 10 to 30 mins by LC-MS/MS analysis; format: ADME; how it was run: as §2
Cytochrome P450 2C19, sequence (P33261 whole entry): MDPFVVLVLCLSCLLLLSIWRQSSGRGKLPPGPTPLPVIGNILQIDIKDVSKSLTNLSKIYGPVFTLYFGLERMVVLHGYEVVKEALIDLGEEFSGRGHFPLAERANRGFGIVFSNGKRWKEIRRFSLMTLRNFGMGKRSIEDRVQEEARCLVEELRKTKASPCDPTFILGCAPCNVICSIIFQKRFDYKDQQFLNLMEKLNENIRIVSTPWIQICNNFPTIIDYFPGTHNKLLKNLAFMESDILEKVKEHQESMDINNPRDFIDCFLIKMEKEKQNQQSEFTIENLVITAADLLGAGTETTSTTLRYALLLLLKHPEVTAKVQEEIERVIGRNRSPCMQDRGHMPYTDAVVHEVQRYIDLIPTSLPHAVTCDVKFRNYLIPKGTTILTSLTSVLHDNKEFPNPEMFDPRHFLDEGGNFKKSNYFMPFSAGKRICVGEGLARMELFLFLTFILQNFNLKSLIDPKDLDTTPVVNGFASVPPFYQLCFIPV

**Q.** For `Cc1cc(-c2ccc(C(F)(F)F)cn2)[nH]c1C(=O)N[C@@H](CN)c1ncc(CO)s1`, which solubility [1] is on record?
**A.** 0.734 mg/mL (≈ 1730 µM)

**Q.** And the CC50 (TZM)?
**A.** 109 µM

**Q.** And the Papp [2]?
**A.** 6.51 ×10⁻⁶ cm/s

**Q.** And the t1/2 [3]?
**A.** > 120 min

**Q.** What about the Papp A→B at 2 h, 5 µM [4] of the same compound?
**A.** 14 ×10⁻⁶ cm/s

**Q.** And the Papp [5]?
**A.** 20.3 ×10⁻⁶ cm/s

**Q.** And the IC50 (CYP3A [6])?
**A.** > 100 µM

**Q.** What about the IC50 (Cytochrome P450 2B6) of the same compound?
**A.** 85.4 µM

**Q.** And the Activity [7]?
**A.** Non-Toxic

**Q.** What about the Papp B→A at 2 h, 5 µM [8] of the same compound?
**A.** 10.5 ×10⁻⁶ cm/s

**Q.** What about the IC50 (Cytochrome P450 1A2) of the same compound?
**A.** 70.1 µM

**Q.** And the PPB [9]?
**A.** 99.2%

**Q.** And the CLH [10]?
**A.** < 0.0116 mL/min/mg

**Q.** What about the remaining at 2 h, 3 µM [11] of the same compound?
**A.** 93.5%

**Q.** And the IC50 (Cytochrome P450 2D6)?
**A.** > 100 µM

**Q.** And the IC50 (Cytochrome P450 2C8)?
**A.** > 100 µM

**Q.** What about the IC50 (CYP3A [12]) of the same compound?
**A.** > 62.2 µM

**Q.** And the IC50 (Cytochrome P450 2C9)?
**A.** > 100 µM

**Q.** And the IC50 (Cytochrome P450 2C19)?
**A.** > 100 µM

Reference: ChEMBL document CHEMBL4402563, “Preclinical Optimization of gp120 Entry Antagonists as anti-HIV-1 Agents with Improved Cytotoxicity and ADME Properties through Rational Design, Synthesis, and Antiviral Evaluation” (J Med Chem, 2020)
